Results reported in PubChem BioAssay AID504531 (The Scripps Research Institute Molecular Screening Center, 2011).

How the values were obtained:
[1] = target: Platelet-activating factor acetylhydrolase 2, cytoplasmic (Mus musculus) (UniProt Q8VDG7); experiment: in situ PAFAH2 versus pPAFAH selectivity – fluorescence, gel-based ABPP, murine mast cells, selectivity assay for PAFAH2 inhibitor project, late-stage follow-up (AID 504531); conditions: gel-based ABPP FP-Rh, PAFAH2, at 0.01 µM, stronger effect = higher value
How it was run: (§1)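 Material: murine mast cells treated in situ, then soluble lysate fraction; benchmarks: high control DMSO-only treated cells, low control blank-gel background; schedule: cells 4 h 37 °C, probe 30 min 25 °C; also added: Rhodamine-tagged fluorophosphonate activity probe (FP-Rh), 2 µM final; detection: SDS-PAGE with in-gel fluorescence scanning, band integrated optical density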

[2] = target: Platelet-activating factor acetylhydrolase (Mus musculus) (UniProt Q60963); experiment: as above; conditions: gel-based ABPP FP-Rh, pPAFAH, at 0.01 µM, stronger effect = higher value
How it was run: as §1

Platelet-activating factor acetylhydrolase 2, cytoplasmic (Mus musculus), sequence (Q8VDG7 whole entry, looked up): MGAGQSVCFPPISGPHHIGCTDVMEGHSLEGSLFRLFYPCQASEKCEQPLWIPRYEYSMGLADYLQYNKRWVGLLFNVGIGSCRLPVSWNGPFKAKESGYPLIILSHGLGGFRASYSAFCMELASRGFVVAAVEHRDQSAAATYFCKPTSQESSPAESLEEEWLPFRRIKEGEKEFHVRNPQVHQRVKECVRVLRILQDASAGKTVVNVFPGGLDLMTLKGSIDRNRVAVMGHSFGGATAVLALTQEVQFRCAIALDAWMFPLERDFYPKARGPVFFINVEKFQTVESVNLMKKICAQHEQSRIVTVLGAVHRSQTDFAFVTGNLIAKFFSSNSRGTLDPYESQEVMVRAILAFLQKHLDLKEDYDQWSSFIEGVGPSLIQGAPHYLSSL
Platelet-activating factor acetylhydrolase (Mus musculus), sequence (Q60963 whole entry, looked up): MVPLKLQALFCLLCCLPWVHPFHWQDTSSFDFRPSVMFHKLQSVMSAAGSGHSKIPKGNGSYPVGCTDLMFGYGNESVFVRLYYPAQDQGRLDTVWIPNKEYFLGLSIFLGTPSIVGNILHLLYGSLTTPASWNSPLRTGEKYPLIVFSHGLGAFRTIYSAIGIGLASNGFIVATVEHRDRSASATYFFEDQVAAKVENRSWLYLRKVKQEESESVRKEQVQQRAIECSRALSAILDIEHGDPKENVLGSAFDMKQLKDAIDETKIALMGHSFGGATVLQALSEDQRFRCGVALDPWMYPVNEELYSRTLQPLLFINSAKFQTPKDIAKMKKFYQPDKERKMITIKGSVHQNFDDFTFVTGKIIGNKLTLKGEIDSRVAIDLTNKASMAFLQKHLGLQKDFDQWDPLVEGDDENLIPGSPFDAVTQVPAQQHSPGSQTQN

- inhibition [1]: 100%
- inhibition [2]: 0%
SMILES: O=C(N1CCCC1)n1ncc(-c2ccc(-c3ccccc3)cc2)n1
